Source: PubChem (The Scripps Research Institute Molecular Screening Center)
Rows were chosen to be rich in hits. Some 4% of all compounds tested hit in one or more screens of this group.
OX1R antag-1 = blocks the human orexin 1 receptor. O43613. OX1R-expressing cells, FRET antagonist read-out. inhibition, % at 6.6 µM. hit rate 1.8% among 330,000; in the data active = inhibition mostly above about 38%, no sharp cut-off; inactive = mostly below about 40%
Target sequence (O43613 whole entry, looked up): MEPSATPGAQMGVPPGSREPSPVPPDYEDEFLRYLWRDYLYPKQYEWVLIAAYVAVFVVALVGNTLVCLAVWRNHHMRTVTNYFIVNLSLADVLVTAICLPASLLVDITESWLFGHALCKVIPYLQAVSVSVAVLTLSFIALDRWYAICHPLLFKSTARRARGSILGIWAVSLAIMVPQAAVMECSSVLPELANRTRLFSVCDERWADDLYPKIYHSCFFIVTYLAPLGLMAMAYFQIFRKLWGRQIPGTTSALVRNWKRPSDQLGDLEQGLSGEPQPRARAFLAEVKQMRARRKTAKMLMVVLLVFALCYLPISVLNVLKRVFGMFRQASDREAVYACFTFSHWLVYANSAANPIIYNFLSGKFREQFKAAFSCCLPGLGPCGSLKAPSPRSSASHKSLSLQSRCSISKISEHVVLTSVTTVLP
CHO parental Ca = counter-screen for OX1R antagonists: effect in parental CHO cells; AID 463079; hit rate 0.63% among 330,000; parental CHO-K1, ATP-induced calcium, Fluo-8 fluorescence; inhibition, % at 5.6 µM;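 active = inhibition above that plate's mean sample inhibition plus 3 SD, cut at about 26% in these data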
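Material: Parental CHO cells | Reagent: ATP | Compound dosing: Single nominal dose of 5.6 µM per compound | Detection: Intracellular calcium via Fluo-8 no-wash fluorescent dye | Read-out: % inhibition of ATP-induced calcium mobilization | Benchmarks: Low control ATP plus DMSO, high control DMSO only | Replicates: Singlicate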
OX1R antag-2 = human HCRTR1 antagonism; inhibition, % at 5 µM; CHO/OX1R cells, Fluo-8 calcium fluorescence, orexin A; hit rate 0.43% among 330,000; O43613;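 active = inhibition above its plate's threshold, mean inhibition of all tested compounds on the plate plus 3 SD, cut at about 37% in these data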
TAAR1 agonist = agonists of human TAAR1. activation, % at 3 µM. AID 624467. Q96RJ0. CHO RD-HGA16 TAAR1, Fluo-8 calcium fluorescence; vehicle wells 0%, saturating PEA agonist 100%. hit rate 0.99% among 360,000;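 active = activation above the mean activation of all test compounds in the run plus 3 SD, cut at about 38% in these data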
Target sequence (Q96RJ0 whole entry, looked up): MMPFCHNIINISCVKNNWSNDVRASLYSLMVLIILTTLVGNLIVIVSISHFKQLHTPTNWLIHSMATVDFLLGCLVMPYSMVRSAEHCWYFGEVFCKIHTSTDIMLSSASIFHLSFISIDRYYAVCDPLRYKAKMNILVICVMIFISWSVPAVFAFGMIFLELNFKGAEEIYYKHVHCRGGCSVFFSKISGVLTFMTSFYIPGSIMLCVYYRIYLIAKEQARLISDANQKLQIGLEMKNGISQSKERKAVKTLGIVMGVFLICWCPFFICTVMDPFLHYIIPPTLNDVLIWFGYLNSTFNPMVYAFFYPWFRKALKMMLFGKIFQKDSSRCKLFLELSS
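Signal – calcium-sensitive Fluo-8 signal, excitation 470-495, emission 515-575 nm · System – RD-HGA16 (CHO) cells co-expressing Gα16 and hTAAR1 · Incubation – 17-24 h seeding, 75 min 37 °C dye, 30 min RT · Compound dosing – 3 µM single concentration · Repeats – no replicates (n 1)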
TAAR1 antag = antagonists of human TAAR1 | CHO RD-HGA16 TAAR1, Fluo-8 calcium fluorescence, antagonist | inhibition, % at 3 µM | Q96RJ0 | hit rate 1.5% among 360,000;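 active = inhibition above a per-plate cutoff, the mean inhibition of test compounds on that plate plus 3 SD, cut at about 49% in these data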
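Test system – hTAAR1-expressing CHO RD-HGA16 cells, Gα16-coupled · Reagent – β-PEA at EC80 concentration, post-compound challenge · Compound dosing – 3 µM, single point · Timing – 140 s kinetic read after compound, 140 s after agonist · Detection – Fluo-8 intracellular calcium dye fluorescence, real-time kinetic reads · Control set – DMSO and EC80 PEA controls · Repeats – n of 1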
Each line names hits and unclear results; the compound was inactive in the other large screens.

COc1ccc(C(=O)Nc2cccc(/C(C)=N\NC(=O)c3ccoc3C)c2)cc1OC	TAAR1 antag 49.2 (no result: OX1R antag-1, CHO parental Ca, OX1R antag-2)
CCOC(=O)/C=C/C(=O)Nc1ccc(Oc2ccccc2)cc1	CHO parental Ca 44
CCCNC(=S)N1CCN(c2nc(-c3ccc(C)cc3)cs2)CC1	CHO parental Ca 52.8
C=CCNC(=O)c1cccc2c1C(=O)c1ccc(N3CCCC3)cc1S2(=O)=O	none
Nn1c(SCC(=O)Nc2ccccc2Br)nnc1-c1ccco1	none
Cc1ncc(CO)c2c1Oc1nc(-c3ccccc3)nc(SCC(=O)N3CCOCC3)c1C2	none
O=C(COc1ccccc1F)OCC(=O)c1ccc([N+](=O)[O-])cc1	OX1R antag-1 31
CCCCN(C(=O)CCC(=O)Nc1cc(C)on1)C(C(=O)NC1CCCC1)c1ccccc1OCC (stereo not given)	OX1R antag-1 76
O=C1COc2ccc(S(=O)(=O)CCC(=O)N3CCN(c4cccc(C(F)(F)F)c4)CC3)cc2N1	CHO parental Ca 38
N#Cc1c(N)[nH]c(C(=O)c2ccccc2)c1-c1ccc(Br)cc1	none (no result: OX1R antag-1, CHO parental Ca, OX1R antag-2)
Cc1cc(NC(=O)c2oc3ccccc3c2C)ccc1-n1cnnn1	OX1R antag-1 39
C/C(=N\NC(=O)CNc1cccc(Cl)c1C)C1CC1	none
O=C1C(Cc2ccccc2)Nc2ncnc(N3CCc4ccccc4C3)c2N1Cc1ccc(Cl)cc1 (stereo not given)	none (no result: TAAR1 agonist, TAAR1 antag)
C=CCn1c(SC(C)C#N)nc2sc(CC)cc2c1=O (stereo not given)	none
CNC(=O)c1ccccc1NC(=O)c1cccc(S(=O)(=O)N2CCC(C)CC2)c1	none
COc1ccc(-c2c(-c3ccccc3OC)sc3ccccc23)cc1F	none (no result: OX1R antag-1, CHO parental Ca, OX1R antag-2)
O=C(CSc1ncccc1C(=O)O)NCCC1=CCCCC1	TAAR1 agonist 96, TAAR1 antag 77
COC(=O)[C@]1(C)CCC[C@@]2(C)C3CC[C@]4(OC(C)=O)C[C@@]3(CCC21)CC4=O (stereo not given in full)	TAAR1 antag 51.1
COc1ccc([C@@H]2CC=C(C(=O)O)[C@H](c3ccc(Br)cc3)N2S(=O)(=O)c2ccccc2C)cc1	OX1R antag-1 52.5
Clc1cc2cccnc2c2ncccc12	none
Cc1noc(C)c1S(=O)(=O)Nc1ccc(C(=O)N2CCN(c3ccc(Cl)cc3)CC2)cc1	CHO parental Ca 36.2, OX1R antag-2 48.5
COc1ccc(-c2csc(NC(=O)CCS(=O)(=O)c3ccccc3)n2)c(OC)c1	TAAR1 antag 55
COc1ccccc1/C=N/NC(=O)c1cccc(NC(=O)c2ccccc2Cl)c1	TAAR1 antag 49
N#C/C(=C\c1ccc(N2CCOCC2)o1)c1ccccc1	none
CN(C(=O)COc1ccccc1C(=O)NCCOc1ccccc1)c1ccccc1	OX1R antag-1 80, CHO parental Ca 92, OX1R antag-2 78, TAAR1 antag 75
CCOC(=O)c1[nH]c2ccccc2c1N=CN(C)C	none
CC(C)Oc1ccc(/C=N/NC(=O)c2nnn(-c3nonc3N)c2CN(C)c2ccccc2)cc1	OX1R antag-1 56
COc1ccccc1N1CCN(C(=O)C2CCN(S(=O)(=O)c3ccc4c(c3)CC(C)N4C(=O)C3CC3)CC2)CC1 (stereo not given)	TAAR1 antag 57
N#CCC(=O)Nc1ccc(C(=O)OCC(=O)c2c[nH]c3ccccc23)cc1	OX1R antag-1 39, TAAR1 agonist 43
CC1=NN(C(N)=S)C(=O)C1N=Nc1c(Br)cc(Br)cc1Br (stereo not given)	TAAR1 agonist 38.9
CC12C=CC(C)(C3C(=O)NC(=O)C31)C1C3C(=O)NC(=O)C3C12 (stereo not given)	none (no result: OX1R antag-1, CHO parental Ca, OX1R antag-2)
COc1ccc(Cn2c(C)cc(O)cc2=O)cc1	none (no result: OX1R antag-1, CHO parental Ca, OX1R antag-2)
COc1ccc(C(=O)Cc2cc(OC)c(OC)cc2[N+](=O)[O-])cc1	none
CN1CCCCC(NC(=O)CSc2ccccc2)C1=O (stereo not given)	none (no result: OX1R antag-1, CHO parental Ca, OX1R antag-2)
CCOC(=O)c1sc2nc(CSc3ccccc3)nc(N3CCCN(C)CC3)c2c1C	TAAR1 agonist 38.2
COc1ccc(CNC(=O)c2nnn(Cc3ccc(OC)cc3)c2N)cc1	none
CSCC[C@H](N)C(=O)NC[C@H]1CC[C@H](C(=O)N[C@@H](Cc2ccccc2)C(=O)O)CC1	none
Cc1c(C(=O)Nc2ccccn2)oc2c(Cl)cccc12	OX1R antag-1 34
CC1(C(=O)Nc2ccc3[nH]ncc3c2)CCN1C(=O)C1(c2ccccc2)CC1 (stereo not given)	none (no result: OX1R antag-1, CHO parental Ca, OX1R antag-2)
CC(C)CCOc1cccc(OCC(=O)Nc2ccncc2)c1	CHO parental Ca 59, OX1R antag-2 55
CC1(C)C(=O)Nc2ccccc2N1C(=O)COC(=O)Cc1ccc(Cl)c(Cl)c1	none
O=[N+]([O-])c1ccc(N2CCN(Cc3ccccc3)CC2)c2c1no[n+]2[O-]	TAAR1 antag 63 (no result: OX1R antag-1, CHO parental Ca, OX1R antag-2)
Cc1cccn2c(=O)c3cc(C(=O)NC4CCCC4)n(C)c3nc12	none
CCCCN(c1nc2ccccc2nc1Cl)S(=O)(=O)c1ccc(C)cc1	CHO parental Ca 54
C=CCC[C@@H](Cc1ccc(F)cc1)C(=O)OC[C@@H]1CCCN1C(=O)[C@@H](CC=C)CC(=O)N(CCO)Cc1ccccc1	TAAR1 antag 57
CNC[C@H]1Oc2c(NS(=O)(=O)c3cccs3)cccc2C(=O)N([C@H](C)CO)C[C@@H]1C	none
c1ccc(-c2cc3nccc(-c4ccccn4)n3n2)cc1	OX1R antag-1 48
CCN(C[C@H]1N[C@@](C)(C(=O)OC)[C@H]2C(=O)N(Cc3ccccc3)C(=O)[C@@H]12)C(=O)COC	none
On1ccccc1=S	CHO parental Ca 41, OX1R antag-2 37
O=C(OCC(=O)N1CCCCC1)c1ccc2c(c1)C(=O)N(Cc1ccco1)C2=O	OX1R antag-1 33
COc1ccc(/C=C2\SC(=N)N(c3nccs3)C2=O)cc1OC	OX1R antag-1 73, CHO parental Ca 26
C[C@@H]1CN([C@@H](C)CO)C(=O)CCCn2nncc2CO[C@H]1CN(C)CC1CC1	none (no result: OX1R antag-1, CHO parental Ca, OX1R antag-2)
Cc1ccc(-n2c(-c3cccnc3)n[nH]c2=S)c(C)c1	none
COc1cccc(NC(=O)Nc2cccs2)c1	none
O=C(NCc1ccccc1C(F)(F)F)c1cccc2c1C(=O)c1ccc(N3CCOCC3)cc1S2(=O)=O	TAAR1 antag 56
CNC(=O)c1nc(C)n(-c2ccc([N+](=O)[O-])cc2)n1	none
S=C(NCc1cccs1)Nc1cc(Cl)cc(Cl)c1	CHO parental Ca 39
CN(Cc1ccccc1F)C(=O)CN1C(=O)NC2(CCc3ccccc32)C1=O (stereo not given)	none (no result: OX1R antag-1, CHO parental Ca, OX1R antag-2)
Cc1cc(C)c(S(=O)(=O)c2ccc(C(C)(C)C)cc2)c(Cl)n1	CHO parental Ca 43
COc1ccccc1CCNC(=O)CSc1nnc2ccc(-c3ccncc3)nn12	OX1R antag-1 39
